Measured values as given in ChEMBL document CHEMBL4725486, “Effects of C-Terminal B-Chain Modifications in a Relaxin 3 Agonist Analogue” (ACS Med Chem Lett, 2020).

Experiments:
Relaxin-3 receptor 2 = Relaxin-3 receptor 2 (Homo sapiens, UniProt Q8TDU9); assay: Agonist activity at RXFP4 (unknown origin) stably expressed in CHO cells co-transfected with pCRE assessed as inhibition of forskolin-induced cAMP accumulation measured after 6 hrs by beta-galactosidase reporter gene assay; type: functional, cell-based
Chain of Relaxin-3 receptor 2 (Q8TDU9 whole entry): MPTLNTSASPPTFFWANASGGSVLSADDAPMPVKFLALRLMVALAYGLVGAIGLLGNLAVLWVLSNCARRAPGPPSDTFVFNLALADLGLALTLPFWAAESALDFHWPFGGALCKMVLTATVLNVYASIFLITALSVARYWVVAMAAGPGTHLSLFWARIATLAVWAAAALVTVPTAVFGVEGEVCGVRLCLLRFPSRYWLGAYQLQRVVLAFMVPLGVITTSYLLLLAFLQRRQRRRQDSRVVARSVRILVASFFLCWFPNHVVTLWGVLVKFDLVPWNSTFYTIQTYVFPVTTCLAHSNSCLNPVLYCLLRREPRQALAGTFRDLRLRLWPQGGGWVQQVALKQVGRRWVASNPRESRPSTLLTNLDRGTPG
How it was run: (§1)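 Cells were CHO lines expressing RXFP3 or RXFP4, which couple to Gi/o. Agonist action was read as inhibition of forskolin-stimulated cAMP in a reporter gene assay after 6 h stimulation. pEC50 values were pooled from 3–4 independent experiments.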

Relaxin-3 receptor 1 [1] = target: T1, Relaxin-3 receptor 1 (Homo sapiens, UniProt Q9NSD7); assay: Agonist activity at RXFP3 (unknown origin) stably expressed in CHO-K1 cells co-transfected with pCRE assessed as inhibition of forskolin-induced cAMP accumulation measured after 6 hrs by beta-galactosidase reporter gene assay; type: functional, cell-based; how it was run: as §1
T1 sequence (Q9NSD7 whole entry): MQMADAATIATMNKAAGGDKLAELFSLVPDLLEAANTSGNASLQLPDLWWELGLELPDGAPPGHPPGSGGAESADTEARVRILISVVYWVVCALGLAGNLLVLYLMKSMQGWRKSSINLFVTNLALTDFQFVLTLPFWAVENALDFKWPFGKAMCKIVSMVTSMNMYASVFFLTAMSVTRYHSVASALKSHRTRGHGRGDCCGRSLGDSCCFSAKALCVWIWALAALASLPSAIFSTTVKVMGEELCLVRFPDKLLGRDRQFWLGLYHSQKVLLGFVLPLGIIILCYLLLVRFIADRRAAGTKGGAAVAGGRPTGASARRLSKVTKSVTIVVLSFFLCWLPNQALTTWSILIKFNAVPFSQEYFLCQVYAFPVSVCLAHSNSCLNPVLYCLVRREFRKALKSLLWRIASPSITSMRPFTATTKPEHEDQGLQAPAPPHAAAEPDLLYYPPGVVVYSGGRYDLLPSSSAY

Relaxin-3 receptor 1 [2] = target: T1, Relaxin-3 receptor 1; assay: Displacement of Eu-labeled H3B1-22R from RXFP3 (unknown origin) stably expressed in CHO-K1 cells by competition binding assay; type: cell-based
How it was run: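 Competition binding used europium-labeled H3 B1-22R as the labeled ligand on CHO-RXFP3 cells, with peptides as competitors. pKi values were pooled from 3–4 independent experiments.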

SMILES	EC50 (Relaxin-3 receptor 2) [nM]	EC50 (Relaxin-3 receptor 1 [1]) [nM]	Ki (Relaxin-3 receptor 1 [2]) [nM]
CC[C@H](C)[C@@H]1NC(=O)[C@H](CCC(=O)O)NC(=O)[C@H](CO)NC(=O)[C@H](CCCCN)NC(=O)[C@H](CO)NC(=O)[C@H](C)NC(=O)CNC(=O)[C@H](Cc2c[nH]c3ccccc23)NC(=O)[C@H](CCCCN)NC(=O)[C@@H](N)CSSC[C@@H](C(=O)NCC(=O)NCC(=O)N[C@@H](CO)C(=O)N[C@@H](CCCNC(=N)N)C(=O)N[C@@H](Cc2c[nH]c3ccccc23)C(=O)O)NC(=O)[C@H]([C@@H](C)O)NC(=O)[C@H](Cc2ccccc2)NC(=O)[C@H]([C@@H](C)CC)NC(=O)[C@H](C(C)C)NC(=O)[C@H](CCCNC(=N)N)NC(=O)[C@H]([C@@H](C)CC)NC(=O)[C@H](Cc2ccccc2)NC(=O)[C@H](CCC(=O)O)NC(=O)[C@H](CCCNC(=N)N)NC(=O)CNC(=O)[C@@H](NC(=O)[C@H](CC(C)C)NC(=O)[C@H](CCCNC(=N)N)NC(=O)[C@@H](NC(=O)CNC(=O)[C@H](Cc2ccc(O)cc2)NC(=O)[C@@H]2CCCN2C(=O)[C@H](C)NC(=O)[C@H](C)NC(=O)[C@H](CCCNC(=N)N)N[C@@H](Cc2c[nH]c3ccccc23)C(N)=O)C(C)C)CSSC[C@@H](C(=O)O)NC(=O)[C@H](CC(C)C)NC(=O)[C@H](CO)NC(=O)[C@H](CO)NC1=O	14.5	15.8	191
CC[C@H](C)[C@@H]1NC(=O)[C@H](CCC(=O)O)NC(=O)[C@H](CO)NC(=O)[C@H](CCCCN)NC(=O)[C@H](CO)NC(=O)[C@H](C)NC(=O)CNC(=O)[C@H](Cc2c[nH]c3ccccc23)NC(=O)[C@H](CCCCN)NC(=O)[C@@H](N)CSSC[C@@H](C(=O)NCC(=O)NCC(=O)N[C@@H](CO)C(=O)N[C@@H](CCCNC(=N)N)C(=O)N[C@@H](Cc2c[nH]c3ccccc23)C(=O)O)NC(=O)[C@H]([C@@H](C)O)NC(=O)[C@H](Cc2ccccc2)NC(=O)[C@H]([C@@H](C)CC)NC(=O)[C@H](C(C)C)NC(=O)[C@H](CCCNC(=N)N)NC(=O)[C@H]([C@@H](C)CC)NC(=O)[C@H](Cc2ccccc2)NC(=O)[C@H](CCC(=O)O)NC(=O)[C@H](CCCNC(=N)N)NC(=O)CNC(=O)[C@@H](NC(=O)[C@H](CC(C)C)NC(=O)[C@H](CCCNC(=N)N)NC(=O)[C@@H](NC(=O)CNC(=O)[C@H](Cc2ccc(O)cc2)NC(=O)[C@@H]2CCCN2C(=O)[C@H](C)NC(=O)[C@H](C)NC(=O)[C@H](CCCNC(=N)N)N[C@@H](Cc2c[nH]c3ccccc23)C(=O)OC[C@H](NC(C)=O)C(N)=O)C(C)C)CSSC[C@@H](C(=O)O)NC(=O)[C@H](CC(C)C)NC(=O)[C@H](CO)NC(=O)[C@H](CO)NC1=O	7.08	4.37	186
CC[C@H](C)[C@@H]1NC(=O)[C@H](CCC(=O)O)NC(=O)[C@H](CO)NC(=O)[C@H](CCCCN)NC(=O)[C@H](CO)NC(=O)[C@H](C)NC(=O)CNC(=O)[C@H](Cc2c[nH]c3ccccc23)NC(=O)[C@H](CCCCN)NC(=O)[C@@H](N)CSSC[C@@H](C(=O)NCC(=O)NCC(=O)N[C@@H](CO)C(=O)N[C@@H](CCCNC(=N)N)C(=O)N[C@@H](Cc2c[nH]c3ccccc23)C(=O)O)NC(=O)[C@H]([C@@H](C)O)NC(=O)[C@H](Cc2ccccc2)NC(=O)[C@H]([C@@H](C)CC)NC(=O)[C@H](C(C)C)NC(=O)[C@H](CCCNC(=N)N)NC(=O)[C@H]([C@@H](C)CC)NC(=O)[C@H](Cc2ccccc2)NC(=O)[C@H](CCC(=O)O)NC(=O)[C@H](CCCNC(=N)N)NC(=O)CNC(=O)[C@@H](NC(=O)[C@H](CC(C)C)NC(=O)[C@H](CCCNC(=N)N)NC(=O)[C@@H](NC(=O)CNC(=O)[C@H](Cc2ccc(O)cc2)NC(=O)[C@@H]2CCCN2C(=O)[C@H](C)NC(=O)[C@H](C)NC(=O)[C@H](CCCNC(=N)N)N[C@H](CO)Cc2c[nH]c3ccccc23)C(C)C)CSSC[C@@H](C(=O)O)NC(=O)[C@H](CC(C)C)NC(=O)[C@H](CO)NC(=O)[C@H](CO)NC1=O	282	13.2	331
CC[C@H](C)[C@@H]1NC(=O)[C@H](CCC(=O)O)NC(=O)[C@H](CO)NC(=O)[C@H](CCCCN)NC(=O)[C@H](CO)NC(=O)[C@H](C)NC(=O)CNC(=O)[C@H](Cc2c[nH]c3ccccc23)NC(=O)[C@H](CCCCN)NC(=O)[C@@H](N)CSSC[C@@H](C(=O)NCC(=O)NCC(=O)N[C@@H](CO)C(=O)N[C@@H](CCCNC(=N)N)C(=O)N[C@@H](Cc2c[nH]c3ccccc23)C(=O)O)NC(=O)[C@H]([C@@H](C)O)NC(=O)[C@H](Cc2ccccc2)NC(=O)[C@H]([C@@H](C)CC)NC(=O)[C@H](C(C)C)NC(=O)[C@H](CCCNC(=N)N)NC(=O)[C@H]([C@@H](C)CC)NC(=O)[C@H](Cc2ccccc2)NC(=O)[C@H](CCC(=O)O)NC(=O)[C@H](CCCNC(=N)N)NC(=O)CNC(=O)[C@@H](NC(=O)[C@H](CC(C)C)NC(=O)[C@H](CCCNC(=N)N)NC(=O)[C@@H](NC(=O)CNC(=O)[C@H](Cc2ccc(O)cc2)NC(=O)[C@@H]2CCCN2C(=O)[C@H](C)NC(=O)[C@H](C)NC(=O)[C@H](CCCNC(=N)N)N[C@H](COC(N)=O)Cc2c[nH]c3ccccc23)C(C)C)CSSC[C@@H](C(=O)O)NC(=O)[C@H](CC(C)C)NC(=O)[C@H](CO)NC(=O)[C@H](CO)NC1=O	19.5	6.17	110
CC[C@H](C)[C@@H]1NC(=O)[C@H](CCC(=O)O)NC(=O)[C@H](CO)NC(=O)[C@H](CCCCN)NC(=O)[C@H](CO)NC(=O)[C@H](C)NC(=O)CNC(=O)[C@H](Cc2c[nH]c3ccccc23)NC(=O)[C@H](CCCCN)NC(=O)[C@@H](N)CSSC[C@@H](C(=O)NCC(=O)NCC(=O)N[C@@H](CO)C(=O)N[C@@H](CCCNC(=N)N)C(=O)N[C@@H](Cc2c[nH]c3ccccc23)C(=O)O)NC(=O)[C@H]([C@@H](C)O)NC(=O)[C@H](Cc2ccccc2)NC(=O)[C@H]([C@@H](C)CC)NC(=O)[C@H](C(C)C)NC(=O)[C@H](CCCNC(=N)N)NC(=O)[C@H]([C@@H](C)CC)NC(=O)[C@H](Cc2ccccc2)NC(=O)[C@H](CCC(=O)O)NC(=O)[C@H](CCCNC(=N)N)NC(=O)CNC(=O)[C@@H](NC(=O)[C@H](CC(C)C)NC(=O)[C@H](CCCNC(=N)N)NC(=O)[C@@H](NC(=O)CNC(=O)[C@H](Cc2ccc(O)cc2)NC(=O)[C@@H]2CCCN2C(=O)[C@H](C)NC(=O)[C@H](C)NC(=O)[C@H](CCCNC(=N)N)N[C@@H](Cc2c[nH]c3ccccc23)C(=O)O)C(C)C)CSSC[C@@H](C(=O)O)NC(=O)[C@H](CC(C)C)NC(=O)[C@H](CO)NC(=O)[C@H](CO)NC1=O	6.92	6.17	45.7
